# Measured values from ChEMBL document CHEMBL3808369, “Identification of Cyproheptadine as an Inhibitor of SET Domain Containing Lysine Methyltransferase 7/9 (Set7/9) That Regulates Estrogen-Dependent Transcription” (J Med Chem, 2016).
# Calls of active or inactive are those of the source. The rule behind the calls is not given here.
# Assays:
# [1] = target: T1, Histone-lysine N-methyltransferase SETD7 (Homo sapiens, UniProt Q8WTS6); assay: Inhibition of recombinant Set7/9 (unknown origin) expressed in Escherichia coli BL21 (DE3) using Ac-KRSK-MCA peptide/SAM as substrate preincubated for 1 hr followed by substrate addition measured after 15 mins by Dixon plot analysis
# T1 sequence (Q8WTS6 whole entry): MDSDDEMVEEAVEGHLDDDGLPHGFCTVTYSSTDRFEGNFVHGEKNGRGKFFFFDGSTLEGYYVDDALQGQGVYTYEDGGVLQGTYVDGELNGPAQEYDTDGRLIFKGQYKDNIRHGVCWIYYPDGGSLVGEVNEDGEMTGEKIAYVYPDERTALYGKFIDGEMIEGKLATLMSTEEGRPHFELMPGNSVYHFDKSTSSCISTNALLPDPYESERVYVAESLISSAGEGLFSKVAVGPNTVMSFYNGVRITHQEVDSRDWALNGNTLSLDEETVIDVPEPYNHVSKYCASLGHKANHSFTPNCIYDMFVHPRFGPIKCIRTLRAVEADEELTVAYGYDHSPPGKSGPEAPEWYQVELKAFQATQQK
# How it was run: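 Fluorogenic HMT kinetics used recombinant His-Set7/9 expressed in E. coli BL21(DE3) (IPTG 0.1 mM, 18 °C, 24 h) and purified on Ni2+ affinity. The methyl acceptor was Ac-KRSK-MCA and the cofactor was SAM. Ki was obtained from a Dixon plot of initial velocity versus inhibitor. Four independent assays, SD.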
# [2] = target: T2, Histone-lysine N-methyltransferase SETD7 (Homo sapiens) (UniProt Q8WTS6); assay: Inhibition of Set7/9 in human MCF7 cells assessed as reduction of ERalpha expression at 43 uM by immunoblotting analysis; format: cell-based; conditions: TDE = time-dependent effect
# T2 sequence (whole entry): T1 sequence (Q8WTS6 whole entry)
# How it was run: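 MCF7 cells (1 × 10^5 per well) treated either with a concentration series for 48 h or with 43 μM over a time course. RIPA-sonicated lysates were immunoblotted for ERα with enhanced chemiluminescence readout.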
# [3] = target: T3, Histone-lysine N-methyltransferase EHMT2 (Homo sapiens) (UniProt Q96KQ7); assay: Inhibition of G9a (unknown origin) by fluorogenic assay
# T3 sequence (whole entry): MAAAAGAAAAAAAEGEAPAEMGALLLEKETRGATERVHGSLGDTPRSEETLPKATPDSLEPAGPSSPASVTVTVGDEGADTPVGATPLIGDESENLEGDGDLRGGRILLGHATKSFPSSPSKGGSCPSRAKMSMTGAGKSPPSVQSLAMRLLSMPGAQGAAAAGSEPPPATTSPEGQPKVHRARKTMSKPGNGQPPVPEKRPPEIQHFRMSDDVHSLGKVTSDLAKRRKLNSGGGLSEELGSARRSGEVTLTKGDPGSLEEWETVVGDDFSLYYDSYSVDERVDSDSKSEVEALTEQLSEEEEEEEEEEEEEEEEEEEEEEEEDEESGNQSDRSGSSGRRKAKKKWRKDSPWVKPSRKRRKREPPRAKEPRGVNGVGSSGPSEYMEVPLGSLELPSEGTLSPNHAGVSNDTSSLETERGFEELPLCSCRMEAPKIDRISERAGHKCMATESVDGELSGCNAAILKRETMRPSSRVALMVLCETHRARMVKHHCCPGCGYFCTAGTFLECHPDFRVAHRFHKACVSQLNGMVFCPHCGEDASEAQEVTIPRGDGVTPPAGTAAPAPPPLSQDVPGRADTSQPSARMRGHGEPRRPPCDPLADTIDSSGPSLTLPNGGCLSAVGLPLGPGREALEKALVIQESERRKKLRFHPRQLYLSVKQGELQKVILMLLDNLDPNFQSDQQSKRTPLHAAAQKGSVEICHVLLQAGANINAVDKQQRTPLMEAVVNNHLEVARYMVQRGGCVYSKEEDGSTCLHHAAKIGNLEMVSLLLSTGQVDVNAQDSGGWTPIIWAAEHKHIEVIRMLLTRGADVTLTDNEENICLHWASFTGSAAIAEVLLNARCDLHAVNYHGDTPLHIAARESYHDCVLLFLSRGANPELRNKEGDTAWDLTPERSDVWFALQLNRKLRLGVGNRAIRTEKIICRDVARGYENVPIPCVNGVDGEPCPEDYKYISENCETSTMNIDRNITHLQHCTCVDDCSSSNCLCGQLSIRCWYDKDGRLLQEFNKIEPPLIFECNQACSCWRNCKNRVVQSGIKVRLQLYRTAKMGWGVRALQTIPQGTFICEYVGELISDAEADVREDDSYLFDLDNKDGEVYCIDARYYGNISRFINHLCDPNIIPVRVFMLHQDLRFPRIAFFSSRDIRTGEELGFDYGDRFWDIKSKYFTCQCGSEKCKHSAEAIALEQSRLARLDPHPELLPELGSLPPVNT
# [4] = target: Histone-lysine N-methyltransferase, H3 lysine-79 specific (Homo sapiens) (UniProt Q8TEK3); assay: Inhibition of Dot1L (unknown origin) by AlphaELISA
# [5] = target: T4, N-lysine methyltransferase KMT5A (Homo sapiens) (UniProt Q9NQR1); assay: Inhibition of Set8 (unknown origin) by AlphaELISA
# T4 sequence (whole entry): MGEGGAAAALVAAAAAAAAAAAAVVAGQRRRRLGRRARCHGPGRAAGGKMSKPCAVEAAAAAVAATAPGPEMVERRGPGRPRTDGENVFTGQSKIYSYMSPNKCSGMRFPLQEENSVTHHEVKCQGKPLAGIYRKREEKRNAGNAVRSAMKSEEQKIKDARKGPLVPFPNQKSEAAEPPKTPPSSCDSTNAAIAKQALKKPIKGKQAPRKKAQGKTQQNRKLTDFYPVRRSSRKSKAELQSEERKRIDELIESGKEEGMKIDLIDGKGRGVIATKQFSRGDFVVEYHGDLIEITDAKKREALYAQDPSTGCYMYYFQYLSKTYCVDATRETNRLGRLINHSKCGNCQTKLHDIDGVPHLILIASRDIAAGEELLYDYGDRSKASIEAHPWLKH
# [6] = target: T2, Histone-lysine N-methyltransferase SETD7 (Homo sapiens); assay: Inhibition of Set7/9 in human MCF7 cells assessed as ERalpha destabilization at 43 uM for 36 hrs by immunoblotting analysis in presence of proteasome inhibitor MG132; format: cell-based
# How it was run: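 MCF7 cells treated with or without 43 μM drug for 36 h, then MG132 added for 12 h. Cells lysed by sonication in RIPA buffer with protease inhibitors. ERα read by SDS-PAGE/PVDF immunoblot with chemiluminescent detection.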
# [7] = target: T2, Histone-lysine N-methyltransferase SETD7 (Homo sapiens); assay: Non competitive inhibition of recombinant Set7/9 (unknown origin) expressed in Escherichia coli BL21 (DE3) using Ac-KRSK-MCA peptide as substrate and varying SAM preincubated for 1 hr followed by substrate addition measured after 15 mins by Lineweaver-Burk plot analysis
# How it was run: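 His6-tagged Set7/9 purified by Ni2+ affinity from E. coli BL21(DE3) after induction with 0.1 mM IPTG at 18 °C for 24 h. Kinetics were run in a fluorogenic HMT assay using Ac-KRSK-MCA peptide, with either SAM or peptide concentration varied. Initial velocities were analysed by Lineweaver–Burk plot, four independent assays.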
# Sequence of Histone-lysine N-methyltransferase, H3 lysine-79 specific (Homo sapiens) (Q8TEK3 whole entry, looked up): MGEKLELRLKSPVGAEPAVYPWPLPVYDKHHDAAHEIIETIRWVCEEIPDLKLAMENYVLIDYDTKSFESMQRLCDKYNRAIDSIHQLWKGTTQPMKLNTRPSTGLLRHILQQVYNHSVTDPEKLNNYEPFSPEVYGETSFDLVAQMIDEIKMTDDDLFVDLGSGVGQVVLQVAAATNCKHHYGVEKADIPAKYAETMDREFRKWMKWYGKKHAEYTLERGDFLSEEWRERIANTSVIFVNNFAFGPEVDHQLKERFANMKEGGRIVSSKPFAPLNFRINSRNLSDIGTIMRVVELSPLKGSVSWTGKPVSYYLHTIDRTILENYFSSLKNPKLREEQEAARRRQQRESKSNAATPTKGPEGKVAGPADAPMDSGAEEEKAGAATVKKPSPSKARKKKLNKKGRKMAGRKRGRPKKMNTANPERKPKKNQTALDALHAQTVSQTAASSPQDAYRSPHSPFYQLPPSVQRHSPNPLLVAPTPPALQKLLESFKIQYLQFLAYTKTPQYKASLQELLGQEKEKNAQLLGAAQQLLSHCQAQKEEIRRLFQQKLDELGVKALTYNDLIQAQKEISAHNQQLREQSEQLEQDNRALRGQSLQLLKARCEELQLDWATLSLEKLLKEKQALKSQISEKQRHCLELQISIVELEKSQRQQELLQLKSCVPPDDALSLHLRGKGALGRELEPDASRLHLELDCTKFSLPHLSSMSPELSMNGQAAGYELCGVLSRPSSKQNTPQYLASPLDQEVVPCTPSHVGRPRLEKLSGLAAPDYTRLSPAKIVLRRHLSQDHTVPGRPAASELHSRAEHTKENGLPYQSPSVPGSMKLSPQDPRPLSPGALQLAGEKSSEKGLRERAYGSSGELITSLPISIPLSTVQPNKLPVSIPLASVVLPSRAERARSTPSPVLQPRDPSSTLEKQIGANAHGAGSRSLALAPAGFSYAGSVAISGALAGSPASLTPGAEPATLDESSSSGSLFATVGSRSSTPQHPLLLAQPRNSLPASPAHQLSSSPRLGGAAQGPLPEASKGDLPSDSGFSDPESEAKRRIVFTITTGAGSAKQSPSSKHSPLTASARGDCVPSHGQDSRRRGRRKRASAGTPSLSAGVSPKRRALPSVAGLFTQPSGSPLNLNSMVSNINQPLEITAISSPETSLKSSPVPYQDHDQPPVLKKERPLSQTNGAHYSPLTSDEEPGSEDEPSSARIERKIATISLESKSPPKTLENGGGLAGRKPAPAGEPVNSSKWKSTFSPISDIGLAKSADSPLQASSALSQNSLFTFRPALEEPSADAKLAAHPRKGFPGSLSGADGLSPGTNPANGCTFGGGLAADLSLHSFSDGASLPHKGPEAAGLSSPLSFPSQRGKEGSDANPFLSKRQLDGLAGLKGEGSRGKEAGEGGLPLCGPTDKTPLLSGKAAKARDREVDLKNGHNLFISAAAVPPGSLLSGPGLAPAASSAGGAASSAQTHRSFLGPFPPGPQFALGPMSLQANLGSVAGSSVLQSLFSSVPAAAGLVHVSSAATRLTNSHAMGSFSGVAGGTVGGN
compound,measurement,setting,value
CN1CCC(=C2c3ccccc3C=Cc3ccccc32)CC1 [CYPROHEPTADINE],Ki,[1],15 µM
same,inhibition,[2],tde
same,inhibition,[3],Active
same,inhibition,[4],Active
same,inhibition,[5],Active
same,inhibition,[6],inactive
same,inhibition,[7],Active
